Assay results reported in ChEMBL document CHEMBL1687898, “Structure-activity relationships in glycosylated 2-phenyl-indoles, 2-phenyl-benzo[b]thiophenes and 2-phenyl-benzo[b]furans as DNA binding and potential antitumor agents” (Bioorg Med Chem, 2011).

How the values were obtained:
[1] = tested on: Nucleic Acid; assay: Displacement of ethidium bromide from herring sperm DNA assessed as remaining ethidium bromide at 50 uM by FID assay; type: nucleic-acid assay; settings: Clupeidae
Outline: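 Single-point FID. Read EtBr (5 µM) in BPE buffer (pH 7.0), exc 520 nm, em 540–700 nm, then read again with sheared herring sperm DNA added; the intensity difference is 100%. Compound added from 10 mM DMSO stock to a final 50 µM, equilibrated ~3 min, rescanned until steady. % EtBr remaining is the mean of triplicates.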

[2] = tested on: HT-29; assay: Cytotoxicity against human HT-29 cells assessed as cell viability at 25 uM by MTS assay; type: functional; settings: read-out: Activity
Outline: (§1)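 Cells kept in DMEM high glucose with 10% FBS and 2 mM L-glutamine, 37 °C, 5% CO2, and seeded at 1 × 10⁴ cells/well. After 24 h, switched to serum-free DMEM-F12 with albumin, transferrin and insulin, with or without compound. Incubated 3 days at 37 °C in triplicate to quintuplicate wells. MTS added for 2–2.5 h and read at 490 nm. Viability given as % of media-only control. IC50 from Boltzmann nonlinear regression.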

[3] = tested on: HepG2; assay: Cytotoxicity against human HepG2 cells by MTS assay; type: functional, cell-based; outline: as §1
[4] = tested on: HT-29; assay: Cytotoxicity against human HT-29 cells by MTS assay; type: functional, cell-based; outline: as §1
[5] = tested on: HepG2; assay: Cytotoxicity against human HepG2 cells assessed as cell viability at 25 uM by MTS assay; type: functional; settings: read-out: Activity; outline: as §1
[6] = tested on: MCF7; assay: Cytotoxicity against human MCF7 cells assessed as cell viability at 25 uM by MTS assay; type: functional; settings: read-out: Activity; outline: as §1
[7] = tested on: Nucleic Acid; assay: Displacement of ethidium bromide from herring sperm DNA assessed as remaining ethidium bromide at 100 uM by FID assay; type: nucleic-acid assay; settings: Clupeidae
[8] = tested on: MCF7; assay: Cytotoxicity against human MCF7 cells by MTS assay; type: functional, cell-based; outline: as §1
[9] = tested on: HT-29; assay: Cytotoxicity against human HT-29 cells assessed as cell viability at 100 uM by MTS assay; type: functional; settings: read-out: Activity
[10] = tested on: MCF7; assay: Cytotoxicity against human MCF7 cells assessed as cell viability at 100 uM by MTS assay; type: functional; settings: read-out: Activity
[11] = tested on: HepG2; assay: Cytotoxicity against human HepG2 cells assessed as cell viability at 100 uM by MTS assay; type: functional; settings: read-out: Activity
[12] = tested on: Nucleic Acid; assay: Displacement of ethidium bromide from herring sperm DNA assessed as compound concentration required to 50% fluorescence loss of EtBr by FID assay; type: nucleic-acid assay; settings: Clupeidae
Outline: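 Multiple-point FID in the same system: 0.2 µL aliquots of 10 mM DMSO stock added stepwise, fluorescence read after each addition, until 50% loss of EtBr fluorescence. Apparent binding constant K_Ligand = K_EtBr × [EtBr]/[Ligand]50%.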

[13] = tested on: Nucleic Acid; assay: Displacement of ethidium bromide from herring sperm DNA assessed as remaining ethidium bromide at 20 uM by FID assay; type: nucleic-acid assay; settings: Clupeidae

| Activity [1] | Activity [7] | Activity [12] | Activity [13] | SMILES | viability at 25 µM [2] | IC50 [3] | IC50 [4] | viability at 25 µM [5] | viability at 25 µM [6] | IC50 [8] | viability at 100 µM [9] | viability at 100 µM [10] | viability at 100 µM [11] |
| --- | --- | --- | --- | --- | --- | --- | --- | --- | --- | --- | --- | --- | --- |
| 103% | – | – | – | C[C@@H]1O[C@@H](OCC#Cc2c(-c3ccccc3)sc3ccccc23)CC[C@H]1O | 6% | 16.4 µM | 11.1 µM | 25% | 51% | – | – | – | – |
| – | – | – | – | C[C@@H]1O[C@@H](OCCCc2c(-c3ccccc3)sc3ccccc23)CC[C@H]1O | 19% | – | 15.3 µM | 84% | 68% | – | – | – | – |
| – | – | – | – | CC(=O)O[C@@H]1CC[C@H](OCC#Cc2c(-c3ccccc3)sc3ccccc23)O[C@H]1C | < 1% | 12.3 µM | 7.2 µM | < 1% | 27% | – | – | – | – |
| 68.5% | 68.5% | – | – | C[C@@H]1O[C@@H](OCC#Cc2c(-c3ccccc3)oc3ccccc23)CC[C@@H]1N | – | – | – | – | – | – | – | – | – |
| 79.9% | 79.9% | – | – | C[C@@H]1O[C@@H](OCC#Cc2c(-c3ccccc3)sc3ccccc23)CC[C@@H]1N | – | – | – | – | – | – | – | – | – |
| – | – | – | – | CC(=O)O[C@@H]1CC[C@@H](OCC#Cc2c(-c3ccccc3)sc3ccccc23)O[C@H]1C | < 1% | 15.7 µM | 10 µM | 8% | 40% | – | – | – | – |
| 103% | – | – | – | C[C@@H]1O[C@H](OCC#Cc2c(-c3ccccc3)oc3ccccc23)CC[C@H]1O | 7% | 22.3 µM | 12.4 µM | 6% | 29% | – | – | – | – |
| 109% | – | – | – | Cc1ccc(S(=O)(=O)n2c(-c3ccccc3)c(C#CCO[C@@H]3CC[C@@H](O)[C@H](C)O3)c3ccccc32)cc1 | 24% | 18.6 µM | – | 5% | 33% | – | – | – | – |
| – | – | – | – | C[C@@H]1O[C@@H](OCC#Cc2c(-c3ccccc3)sc3ccccc23)CC[C@H]1OC=O | – | 17.4 µM | 7.7 µM | < 1% | 37% | – | – | – | – |
| 111% | – | – | – | Cc1ccc(S(=O)(=O)n2c(-c3ccccc3)c(C#CCO[C@H]3CC[C@@H](O)[C@H](C)O3)c3ccccc32)cc1 | 54% | – | – | 27% | 40% | – | – | – | – |
| – | – | – | – | C[C@@H]1O[C@@H](OCC#Cc2c(-c3ccccc3)sc3ccccc23)CC[C@H]1N | < 1% | 4.7 µM | 5.3 µM | < 1% | < 1% | 6.6 µM | – | – | – |
| 38.6% | – | – | – | Cc1ccc(S(=O)(=O)n2c(-c3ccccc3)c(C#CCO[C@H]3CC[C@H](N)[C@H](C)O3)c3ccccc32)cc1 | – | – | – | – | – | – | – | – | – |
| – | – | – | – | C[C@@H]1O[C@@H](OCC#Cc2c(-c3ccccc3)sc3ccccc23)CC[C@@H]1OC(=O)c1ccccc1 | 81% | – | – | 99% | 100% | – | – | – | – |
| – | – | – | – | OCCCc1c(-c2ccccc2)oc2ccccc12 | 76% | – | – | 91% | 94% | – | < 1% | 16% | < 1% |
| 99.9% | – | – | – | C[C@@H]1O[C@H](OCC#Cc2c(-c3ccccc3)sc3ccccc23)CC[C@H]1O | 2% | 13.6 µM | 12.8 µM | 7% | 23% | – | – | – | – |
| – | – | – | – | C[C@@H]1O[C@@H](OCC#Cc2c(-c3ccccc3)sc3ccccc23)CC[C@@H]1OC=O | 2% | 19.8 µM | 12.6 µM | 17% | 59% | – | – | – | – |
| – | – | – | – | OCCCc1c(-c2ccccc2)sc2ccccc12 | < 1% | – | 16.3 µM | 87% | 79% | – | < 1% | < 1% | < 1% |
| – | – | – | – | C[C@@H]1O[C@@H](OCC#Cc2c(-c3ccccc3)sc3ccccc23)CC[C@@H]1O | 10% | 15.6 µM | 13.4 µM | 10% | 56% | – | – | – | – |
| – | – | – | – | CC(=O)O[C@@H]1CC[C@H](OCC#Cc2c(-c3ccccc3)oc3ccccc23)O[C@H]1C | 8% | 19.2 µM | 11.8 µM | 5% | 24% | – | – | – | – |
| – | – | – | – | CC(=O)O[C@@H]1CC[C@H](OCCCc2c(-c3ccccc3)sc3ccccc23)O[C@H]1C | 9% | – | 10.2 µM | 72% | 47% | – | – | – | – |
| – | 51.9% | – | – | C[C@@H]1O[C@@H](OCCCc2c(-c3ccccc3)sc3ccccc23)CC[C@@H]1N | < 1% | 7.5 µM | 8.2 µM | < 1% | < 1% | 11.8 µM | – | – | – |
| 19.8% | – | 55 µM | > 100% | Cc1ccc(S(=O)(=O)n2c(-c3ccccc3)c(C#CCO[C@@H]3CC[C@H](N)[C@H](C)O3)c3ccccc32)cc1 | < 1% | 5 µM | 5.3 µM | < 1% | < 1% | 5.3 µM | – | – | – |
| 26.9% | – | 55 µM | > 100% | C[C@@H]1O[C@H](OCC#Cc2c(-c3ccccc3)oc3ccccc23)CC[C@@H]1N | < 1% | 6.7 µM | 5.4 µM | < 1% | < 1% | 8.3 µM | – | – | – |
| 96.7% | – | – | – | C[C@@H]1O[C@@H](OCC#Cc2c(-c3ccccc3)oc3ccccc23)CC[C@H]1O | 3% | 15.3 µM | 13.1 µM | < 1% | 38% | – | – | – | – |
| – | 43.5% | – | – | C[C@@H]1O[C@@H](OCCCc2c(-c3ccccc3)oc3ccccc23)CC[C@@H]1N | < 1% | 7.7 µM | 6.9 µM | < 1% | < 1% | 13.8 µM | – | – | – |
| 26.6% | – | 45 µM | – | C[C@@H]1O[C@H](OCC#Cc2c(-c3ccccc3)sc3ccccc23)CC[C@@H]1N | < 1% | 4.9 µM | 4.6 µM | < 1% | < 1% | 7.7 µM | – | – | – |
| – | – | – | – | CC(=O)O[C@@H]1CC[C@@H](OCC#Cc2c(-c3ccccc3)oc3ccccc23)O[C@H]1C | 9% | 20.9 µM | 10.7 µM | 15% | 78% | – | – | – | – |
| – | – | – | – | CC(=O)O[C@@H]1CC[C@H](OCCCc2c(-c3ccccc3)oc3ccccc23)O[C@H]1C | 19% | – | 17.8 µM | 42% | 53% | – | – | – | – |
| – | – | – | – | C[C@@H]1O[C@@H](OCCCc2c(-c3ccccc3)oc3ccccc23)CC[C@H]1O | 25% | – | 16.9 µM | 62% | 65% | – | – | – | – |
